Reference: ChEMBL document CHEMBL1157935, “Potent and selective fluoroketone inhibitors of group VIA calcium-independent phospholipase A2” (J Med Chem, 2010)

biological target: T1, Cytosolic phospholipase A2 (Homo sapiens) (UniProt P47712); experiment: Inhibition of human group […] cPLA2 after 30 mins by Dole assay
T1 sequence (whole entry): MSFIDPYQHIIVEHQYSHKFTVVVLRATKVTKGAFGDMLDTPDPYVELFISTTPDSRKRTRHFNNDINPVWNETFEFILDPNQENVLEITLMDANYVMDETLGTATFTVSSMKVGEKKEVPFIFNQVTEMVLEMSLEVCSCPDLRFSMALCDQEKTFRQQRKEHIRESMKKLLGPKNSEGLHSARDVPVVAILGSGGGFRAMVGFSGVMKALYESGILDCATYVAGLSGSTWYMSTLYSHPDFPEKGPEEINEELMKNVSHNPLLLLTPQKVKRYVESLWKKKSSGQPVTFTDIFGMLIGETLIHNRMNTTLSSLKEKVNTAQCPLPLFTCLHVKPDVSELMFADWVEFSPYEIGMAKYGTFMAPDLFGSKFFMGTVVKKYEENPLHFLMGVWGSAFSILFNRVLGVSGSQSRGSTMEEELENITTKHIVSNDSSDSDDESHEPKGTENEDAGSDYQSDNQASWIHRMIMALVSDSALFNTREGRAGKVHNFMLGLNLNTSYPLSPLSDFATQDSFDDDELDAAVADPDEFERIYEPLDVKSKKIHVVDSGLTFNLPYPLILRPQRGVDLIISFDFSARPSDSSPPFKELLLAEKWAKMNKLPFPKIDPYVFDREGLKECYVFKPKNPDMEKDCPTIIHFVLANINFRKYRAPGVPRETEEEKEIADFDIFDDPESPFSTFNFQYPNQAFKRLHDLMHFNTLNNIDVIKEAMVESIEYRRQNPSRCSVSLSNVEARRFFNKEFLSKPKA
Outline: (§1)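 Screened at 0.091 mole fraction (mean, SE, n = 3). XI(50) from % inhibition vs inhibitor mole fraction, typically 7 levels 0.00091–0.091, fitted by symmetrical sigmoidal non-linear regression.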

SMILES | XI50 (mole fraction)
CCCCCCCCc1ccc(OCCCC(=O)C(F)(F)F)cc1 | 0.022

biological target: T1, Cytosolic phospholipase A2 (Homo sapiens); experiment: Inhibition of human group […] cPLA2 at 0.091 mol fraction after 30 mins by Dole assay; outline: as §1

SMILES | inhibition
CCCCCCCCc1ccc(OCCCC(=O)C(F)(F)C(F)(F)F)cc1 | 88.8%
O=C(CCCCc1ccccc1)C(F)(F)C(F)(F)C(F)(F)F | 32.6%
O=C(CCCCc1ccc2ccccc2c1)C(F)(F)F | 80.8%
O=C(C(F)CCCc1ccccc1)C(F)(F)C(F)(F)C(F)(F)F (stereo unspecified) | 79.9%
CCCCCCOc1ccc(CCCCC(=O)C(F)(F)C(F)(F)C(F)(F)F)cc1 | 43.7%
OC(CCCCc1ccccc1)C(F)(F)C(F)(F)C(F)(F)F (stereo unspecified) | 82%
O=C(C(F)CCCc1ccccc1)C(F)(F)F (stereo unspecified) | 52.1%
CCCCCCCC/C=C\CCCCCCCC(=O)C(F)(F)C(F)(F)F | 41.4%
CCCCCCOc1ccc(CCCCC(=O)C(F)(F)C(F)(F)F)cc1 | 76.1%
O=C(C(F)CCCc1ccccc1)C(F)(F)C(F)(F)F (stereo unspecified) | 68.4%
O=C(CCCCc1ccc2ccccc2c1)C(F)(F)C(F)(F)C(F)(F)F | 55.8%
OC(CCCCc1ccccc1)C(F)(F)C(F)(F)F (stereo unspecified) | 44.8%
O=C(CCCCc1ccc2ccccc2c1)C(F)(F)C(F)(F)F | 77.1%
O=C(C(F)CCCCc1ccccc1)C(F)(F)F (stereo unspecified) | 66%
CCCCCCCCc1ccc(OCCCC(=O)C(F)(F)F)cc1 | 91.5%
O=C(/C=C/C=C/c1ccccc1)C(F)(F)C(F)(F)F | 59%
CCCCCCCC/C=C\CCCCCCCC(=O)C(F)(F)C(F)(F)C(F)(F)F | 57%

biological target: T2, 85/88 kDa calcium-independent phospholipase A2 (Homo sapiens) (UniProt O60733); experiment: Inhibition of human recombinant group 6A iPLA2 expressed in Sf9 insect cells at 0.091 mol fraction after 30 mins by Dole assay
T2 sequence (whole entry): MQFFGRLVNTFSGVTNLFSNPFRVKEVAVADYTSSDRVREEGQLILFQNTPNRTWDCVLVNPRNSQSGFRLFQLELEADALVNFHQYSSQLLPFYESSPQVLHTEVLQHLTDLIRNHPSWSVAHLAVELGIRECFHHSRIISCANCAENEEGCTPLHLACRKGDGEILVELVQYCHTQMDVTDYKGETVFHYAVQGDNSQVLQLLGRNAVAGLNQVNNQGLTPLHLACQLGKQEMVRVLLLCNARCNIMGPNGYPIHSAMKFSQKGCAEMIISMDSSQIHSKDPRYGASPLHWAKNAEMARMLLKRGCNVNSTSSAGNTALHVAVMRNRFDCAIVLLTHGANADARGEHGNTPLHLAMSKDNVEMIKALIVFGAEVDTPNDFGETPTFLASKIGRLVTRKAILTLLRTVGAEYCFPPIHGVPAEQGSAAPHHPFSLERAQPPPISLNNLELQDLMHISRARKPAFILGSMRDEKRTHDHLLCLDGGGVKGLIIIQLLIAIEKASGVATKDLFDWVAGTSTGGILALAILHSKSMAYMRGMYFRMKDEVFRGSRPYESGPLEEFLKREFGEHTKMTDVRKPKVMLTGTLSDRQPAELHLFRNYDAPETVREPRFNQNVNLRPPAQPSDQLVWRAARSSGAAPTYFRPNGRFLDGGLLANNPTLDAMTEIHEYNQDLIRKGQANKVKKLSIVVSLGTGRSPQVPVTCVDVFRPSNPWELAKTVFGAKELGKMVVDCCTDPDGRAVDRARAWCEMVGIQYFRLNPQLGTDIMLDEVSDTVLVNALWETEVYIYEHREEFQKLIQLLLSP
Outline: (§2)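 Screen at 0.091 mole fraction (mean, SE, n = 3). XI(50), the inhibitor mole fraction giving 50% inhibition, fitted sigmoidally from typically 7 levels between 0.00091 and 0.091.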

SMILES | inhibition
CCCCCCCCc1ccc(OCCCC(=O)C(F)(F)C(F)(F)F)cc1 | 99.4%
O=C(CCCCc1ccccc1)C(F)(F)C(F)(F)C(F)(F)F | 99.4%
O=C(CCCCc1ccc2ccccc2c1)C(F)(F)F | 99.9%
O=C(C(F)CCCc1ccccc1)C(F)(F)C(F)(F)C(F)(F)F (stereo unspecified) | 100%
CCCCCCOc1ccc(CCCCC(=O)C(F)(F)C(F)(F)C(F)(F)F)cc1 | 95.8%
OC(CCCCc1ccccc1)C(F)(F)C(F)(F)C(F)(F)F (stereo unspecified) | 97%
O=C(C(F)CCCc1ccccc1)C(F)(F)F (stereo unspecified) | 97.6%
CCCCCCCC/C=C\CCCCCCCC(=O)C(F)(F)C(F)(F)F | 95.5%
CCCCCCOc1ccc(CCCCC(=O)C(F)(F)C(F)(F)F)cc1 | 98.3%
O=C(C(F)CCCc1ccccc1)C(F)(F)C(F)(F)F (stereo unspecified) | 100%
O=C(CCCCc1ccc2ccccc2c1)C(F)(F)C(F)(F)C(F)(F)F | 99.7%
OC(CCCCc1ccccc1)C(F)(F)C(F)(F)F (stereo unspecified) | 94.3%
O=C(CCCCc1ccc2ccccc2c1)C(F)(F)C(F)(F)F | 99.8%
O=C(C(F)CCCCc1ccccc1)C(F)(F)F (stereo unspecified) | 98.8%
CCCCCCCCc1ccc(OCCCC(=O)C(F)(F)F)cc1 | 99.4%
O=C(/C=C/C=C/c1ccccc1)C(F)(F)C(F)(F)F | 96%
O=C(/C=C/c1ccccc1)C(F)(F)C(F)(F)F | 96.4%
O=C(CCCCCc1ccccc1)C(F)(F)C(F)(F)C(F)(F)F | 98.4%
CCCCCCCC/C=C\CCCCCCCC(=O)C(F)(F)C(F)(F)C(F)(F)F | 80.6%
O=C(CCCOc1ccccc1)C(F)(F)C(F)(F)F | 99.1%
O=Cc1ccc(CCCCC(=O)C(F)(F)C(F)(F)F)o1 | 84.4%

biological target: T2, 85/88 kDa calcium-independent phospholipase A2 (Homo sapiens); experiment: Inhibition of human recombinant group 6A iPLA2 expressed in Sf9 insect cells after 30 mins by Dole assay; outline: as §2

SMILES | XI50 (mole fraction)
CCCCCCCCc1ccc(OCCCC(=O)C(F)(F)C(F)(F)F)cc1 | 0.0024
O=C(CCCCc1ccccc1)C(F)(F)C(F)(F)C(F)(F)F | 0.0022
O=C(CCCCc1ccc2ccccc2c1)C(F)(F)F | 0.0002
O=C(C(F)CCCc1ccccc1)C(F)(F)C(F)(F)C(F)(F)F (stereo unspecified) | 0.0005
CCCCCCOc1ccc(CCCCC(=O)C(F)(F)C(F)(F)C(F)(F)F)cc1 | 0.0136
OC(CCCCc1ccccc1)C(F)(F)C(F)(F)C(F)(F)F (stereo unspecified) | 0.0258
O=C(C(F)CCCc1ccccc1)C(F)(F)F (stereo unspecified) | 0.0025
CCCCCCCC/C=C\CCCCCCCC(=O)C(F)(F)C(F)(F)F | 0.0192
CCCCCCOc1ccc(CCCCC(=O)C(F)(F)C(F)(F)F)cc1 | 0.0084
O=C(C(F)CCCc1ccccc1)C(F)(F)C(F)(F)F (stereo unspecified) | 0.0005
O=C(CCCCc1ccc2ccccc2c1)C(F)(F)C(F)(F)C(F)(F)F | 0.001
O=C(CCCCc1ccccc1)C(F)(F)C(F)(F)F | 0.0014
OC(CCCCc1ccccc1)C(F)(F)C(F)(F)F (stereo unspecified) | 0.039
O=C(CCCCc1ccc2ccccc2c1)C(F)(F)C(F)(F)F | 0.0006
O=C(C(F)CCCCc1ccccc1)C(F)(F)F (stereo unspecified) | 0.0013
CCCCCCCCc1ccc(OCCCC(=O)C(F)(F)F)cc1 | 0.0029
O=C(/C=C/C=C/c1ccccc1)C(F)(F)C(F)(F)F | 0.0313
O=C(/C=C/c1ccccc1)C(F)(F)C(F)(F)F | 0.0066
O=C(CCCCCc1ccccc1)C(F)(F)C(F)(F)C(F)(F)F | 0.003
CCCCCCCC/C=C\CCCCCCCC(=O)C(F)(F)C(F)(F)C(F)(F)F | 0.0574
O=C(CCCOc1ccccc1)C(F)(F)C(F)(F)F | 0.0036
O=Cc1ccc(CCCCC(=O)C(F)(F)C(F)(F)F)o1 | 0.0262

species: Homo sapiens; experiment: Selectivity ratio for inhibition of human recombinant group 6A iPLA2 over inhibition of human group […] cPLA2
Outline: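 Ratio derived from XI(50) values for the two enzymes, using the modified Dole assay with 14C-labelled PAPC in Triton X-100 mixed micelles. GVIA iPLA2: 400 μM Triton X-100, 98.3 μM PAPC, 1.7 μM 14C-PAPC, 100 mM HEPES pH 7.5, 2 mM ATP, 4 mM DTT. GIVA cPLA2: 400 μM Triton X-100, 97 μM PAPC, 1.8 μM 14C-PAPC, 3 μM PIP2, 100 mM HEPES pH 7.5, 90 μM CaCl2, 2 mM DTT, 0.1 mg/ml BSA. XI(50) comes from a sigmoidal fit of % inhibition versus log mole fraction (typically 7 points, 0.00091–0.091).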

SMILES | Ratio
O=C(CCCCc1ccc2ccccc2c1)C(F)(F)F | 195
O=C(C(F)CCCc1ccccc1)C(F)(F)C(F)(F)C(F)(F)F (stereo unspecified) | 76

species: Homo sapiens; experiment: Selectivity ratio for inhibition of human recombinant group 6A iPLA2 over inhibition of human group 5 sPLA2

SMILES | Ratio
O=C(CCCCc1ccc2ccccc2c1)C(F)(F)F | > 455
O=C(C(F)CCCc1ccccc1)C(F)(F)C(F)(F)C(F)(F)F (stereo unspecified) | > 180

biological target: T3, Phospholipase A2 group V (Homo sapiens) (UniProt P39877); experiment: Inhibition of human group 5 sPLA2 at 0.091 mol fraction after 30 mins
T3 sequence (whole entry): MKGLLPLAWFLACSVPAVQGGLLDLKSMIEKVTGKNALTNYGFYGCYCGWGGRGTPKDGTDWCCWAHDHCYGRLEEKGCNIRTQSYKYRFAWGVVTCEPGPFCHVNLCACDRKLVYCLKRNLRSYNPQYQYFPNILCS
Outline: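 Inhibitor screened at 0.091 mole fraction of the micelle interface. Average percent inhibition reported (standard error, n = 3); 25% or less inhibition taken as none.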

SMILES | inhibition
CCCCCCCCc1ccc(OCCCC(=O)C(F)(F)C(F)(F)F)cc1 | 63%
O=C(CCCCc1ccccc1)C(F)(F)C(F)(F)C(F)(F)F | 61.8%
O=C(CCCCc1ccc2ccccc2c1)C(F)(F)F | 36.8%
O=C(C(F)CCCc1ccccc1)C(F)(F)C(F)(F)C(F)(F)F (stereo unspecified) | 36.1%
CCCCCCOc1ccc(CCCCC(=O)C(F)(F)C(F)(F)C(F)(F)F)cc1 | 76.9%
OC(CCCCc1ccccc1)C(F)(F)C(F)(F)C(F)(F)F (stereo unspecified) | 65.8%
CCCCCCCC/C=C\CCCCCCCC(=O)C(F)(F)C(F)(F)F | 67%
CCCCCCOc1ccc(CCCCC(=O)C(F)(F)C(F)(F)F)cc1 | 71.7%
O=C(C(F)CCCc1ccccc1)C(F)(F)C(F)(F)F (stereo unspecified) | 39.1%
O=C(CCCCc1ccc2ccccc2c1)C(F)(F)C(F)(F)C(F)(F)F | 46.3%
OC(CCCCc1ccccc1)C(F)(F)C(F)(F)F (stereo unspecified) | 67.3%
O=C(CCCCc1ccc2ccccc2c1)C(F)(F)C(F)(F)F | 58.4%
CCCCCCCCc1ccc(OCCCC(=O)C(F)(F)F)cc1 | 61.4%
O=C(/C=C/c1ccccc1)C(F)(F)C(F)(F)F | 76.9%
CCCCCCCC/C=C\CCCCCCCC(=O)C(F)(F)C(F)(F)C(F)(F)F | 33.9%
O=Cc1ccc(CCCCC(=O)C(F)(F)C(F)(F)F)o1 | 41.9%
